Measured values reported in ChEMBL document CHEMBL1153955, “Indolylarylsulfones bearing natural and unnatural amino acids. Discovery of potent inhibitors of HIV-1 non-nucleoside wild type and resistant mutant strains reverse transcriptase and coxsackie B4 virus” (J Med Chem, 2009).

Assays:
[1] = system: Respiratory syncytial virus; test: Antiviral activity against RSV Long in human HeLa cells assessed as protection against virus-induced cytopathicity; format: functional, organism-based
Method in brief: (§1)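 Confluent cell monolayers inoculated with 100 CCID₅₀ virus. After 1-2 h adsorption, residual virus removed and cultures incubated with varying compound concentrations. Cytopathicity scored once it reached completion in untreated infected controls. EC₅₀ = dose reducing virus-induced cytopathogenicity by 50%.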

[2] = system: Vesicular stomatitis virus; test: Antiviral activity against VSV in human HeLa cells assessed as protection against virus-induced cytopathicity; format: functional, organism-based
[3] = system: Human immunodeficiency virus 1; test: Antiviral activity against HIV1 3B in human CEM cells assessed as protection against virus-induced cytopathicity after 4 days; format: functional, organism-based; conditions: Human immunodeficiency virus 1, 3B, CCRF-CEM, 96 h
Method in brief: (§2)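 CEM cells (~3 × 10⁵ cells/mL) infected with ~100 CCID₅₀ per mL of HIV-1 (IIIB) or HIV-2 (ROD), then seeded into wells containing compound dilutions. After 4 days at 37 °C, syncytium (giant cell) formation was examined microscopically. EC₅₀ = concentration protecting CEM cells from HIV cytopathicity by 50%.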

[4] = system: Human immunodeficiency virus 2; test: Antiviral activity against HIV2 ROD in human CEM cells assessed as protection against virus-induced cytopathicity after 4 days; format: functional, organism-based; conditions: Human immunodeficiency virus 2, ROD, CCRF-CEM, 96 h; method in brief: as §2
[5] = system: L1210; test: Antiproliferative activity against mouse L1210 cells after 2 days; format: cell-based; conditions: L1210, 48 h
Method in brief: (§3)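 Cells seeded at 5 × 10⁴ to 7.5 × 10⁴ cells/200 µL with or without serial compound dilutions; incubated at 37 °C for 2 days (L1210) or 3 days (Molt4/C8, CEM). Cell numbers counted with a Coulter counter. CC₅₀ = concentration reducing proliferation by 50% versus untreated controls, read from plots of cell number (% of control) against concentration. Means of at least two independent experiments.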

[6] = Antiproliferative activity against human Molt4/C8 cells after 3 days; format: cell-based; conditions: MOLT-4, 72 h; method in brief: as §3
[7] = system: CCRF-CEM; test: Antiproliferative activity against human CEM cells after 3 days; format: cell-based; conditions: 72 h; method in brief: as §3
[8] = system: Human immunodeficiency virus 1; test: Antiviral activity against HIV1 with reverse transcriptase L100I mutation in human CEM cells assessed as protection against virus-induced cytopathicity; format: functional, organism-based; conditions: Human immunodeficiency virus 1, CCRF-CEM
Method in brief: (§4)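 CEM cells (~3 × 10⁵ cells/mL) were infected with ~100 CCID₅₀ virus per mL and seeded with serial compound dilutions. After 4 days at 37 °C, syncytium (giant cell) formation was scored microscopically. EC₅₀ is the concentration giving 50% protection against virus cytopathicity.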

[9] = system: Human immunodeficiency virus 1; test: Antiviral activity against HIV1 with reverse transcriptase K103N mutation in human CEM cells assessed as protection against virus-induced cytopathicity; format: functional, organism-based; conditions: Human immunodeficiency virus 1, CCRF-CEM; method in brief: as §4
[10] = system: Human immunodeficiency virus 1; test: Antiviral activity against HIV1 with reverse transcriptase Y181C mutation in human CEM cells assessed as protection against virus-induced cytopathicity; format: functional, organism-based; conditions: Human immunodeficiency virus 1, CCRF-CEM; method in brief: as §4
[11] = system: Human immunodeficiency virus 1; test: Antiviral activity against HIV1 with reverse transcriptase Y181I mutation in human CEM cells assessed as protection against virus-induced cytopathicity; format: functional, organism-based; conditions: Human immunodeficiency virus 1, CCRF-CEM; method in brief: as §4
[12] = system: Human immunodeficiency virus 1; test: Antiviral activity against HIV1 with reverse transcriptase Y188L mutation in human CEM cells assessed as protection against virus-induced cytopathicity; format: functional, organism-based; conditions: Human immunodeficiency virus 1, CCRF-CEM; method in brief: as §4
[13] = target: Human immunodeficiency virus type 1 reverse transcriptase (Human immunodeficiency virus 1, UniProt Q72547); test: Inhibition of HIV1 reverse transcriptase p66/p51; conditions: read-out: IC50
[14] = target: Human immunodeficiency virus type 1 reverse transcriptase (Human immunodeficiency virus 1, UniProt Q72547, L100I); test: Inhibition of HIV1 reverse transcriptase p66/p51 L100I mutant; conditions: read-out: IC50
Method in brief: (§5)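 Substrate was 0.5 µg poly(rA)/oligo(dT) 10:1 (0.3 µM 3′-OH ends) with 10 µM [³H]dTTP, at 37 °C. Acid-precipitable radioactivity was counted on GF/C filters after TCA washes.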

[15] = target: Human immunodeficiency virus type 1 reverse transcriptase (Human immunodeficiency virus 1, UniProt Q72547, K103N); test: Inhibition of HIV1 reverse transcriptase p66/p51 K103N mutant; conditions: read-out: IC50; method in brief: as §5
[16] = target: Human immunodeficiency virus type 1 reverse transcriptase (Human immunodeficiency virus 1, UniProt Q72547, Y181I); test: Inhibition of HIV1 reverse transcriptase p66/p51 Y181I mutant; conditions: read-out: IC50; method in brief: as §5
[17] = Cytotoxicity against human HeLa cells assessed as drug level causing microscopically detectable alteration of normal cell morphology after 3 days; format: cell-based
Method in brief: (§6)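 Serial compound dilutions added to confluent HeLa or Vero monolayers. MCC = minimum concentration causing microscopically detectable alteration of cell morphology after 3 days of incubation.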

[18] = Cytotoxicity against african green monkey Vero cells assessed as drug level causing microscopically detectable alteration of normal cell morphology after 3 days; format: cell-based; conditions: chlorocebus sabaeus; method in brief: as §6
[19] = system: Coxsackievirus B4; test: Antiviral activity against Coxsackievirus B4 in human HeLa cells assessed as protection against virus-induced cytopathicity; format: functional, organism-based; conditions: Enterovirus B; method in brief: as §1
[20] = system: Coxsackievirus B4; test: Antiviral activity against Coxsackievirus B4 in african green monkey Vero cells assessed as protection against virus-induced cytopathicity; format: functional, organism-based; conditions: Enterovirus B; method in brief: as §1
[21] = system: Human respirovirus 3; test: Antiviral activity against Parainfluenza virus type 3 in african green monkey Vero cells assessed as protection against virus-induced cytopathicity; format: functional, organism-based; conditions: Human respirovirus 3, Vero; method in brief: as §1
[22] = system: Mammalian orthoreovirus 1; test: Antiviral activity against Reovirus 1 in african green monkey Vero cells assessed as protection against virus-induced cytopathicity; format: functional, organism-based; conditions: Mammalian orthoreovirus 1, Vero; method in brief: as §1
[23] = system: Sindbis virus; test: Antiviral activity against Sindbis virus in african green monkey Vero cells assessed as protection against virus-induced cytopathicity; format: functional, organism-based; method in brief: as §1
[24] = system: Punta Toro virus; test: Antiviral activity against Punta Toro virus in african green monkey Vero cells assessed as protection against virus-induced cytopathicity; format: functional, organism-based; method in brief: as §1
[25] = Cytotoxicity against human HEL cells assessed as drug level causing microscopically detectable alteration of normal cell morphology after 3 days; format: cell-based
[26] = system: Human alphaherpesvirus 1; test: Antiviral activity against HSV1 KOS in human HEL cells assessed as protection against virus-induced cytopathicity; format: functional, organism-based; conditions: Human alphaherpesvirus 1, KOS
[27] = system: Human alphaherpesvirus 2; test: Antiviral activity against HSV2 G in human HEL cells assessed as protection against virus-induced cytopathicity; format: functional, organism-based; conditions: Human alphaherpesvirus 2, strain G; method in brief: as §1
[28] = system: Vaccinia virus; test: Antiviral activity against Vaccinia virus Lederle in human HEL cells assessed as protection against virus-induced cytopathicity; format: functional, organism-based; conditions: Orthopoxvirus vaccinia
[29] = system: Vesicular stomatitis virus; test: Antiviral activity against VSV in human HEL cells assessed as protection against virus-induced cytopathicity; format: functional, organism-based
[30] = system: Human alphaherpesvirus 1; test: Antiviral activity against thymidine kinase deficient and acyclovir resistant HSV1 KOS in human HEL cells assessed as protection against virus-induced cytopathicity; format: functional, organism-based; conditions: Human alphaherpesvirus 1, KOS
[31] = Cytotoxicity against MDCK cells assessed as drug level causing microscopically detectable alteration of normal cell morphology; format: cell-based, Canis lupus familiaris; conditions: dog
[32] = Cytotoxicity against MDCK cells by MTS assay; format: cell-based, Canis lupus familiaris; conditions: dog
[33] = system: Influenza A virus; test: Antiviral activity against influenza H1N1 virus in MDCK cells assessed as reduction of virus-induced cytopathicity by visual cytopathic effect scoring method; format: functional, organism-based
[34] = system: Influenza A virus; test: Antiviral activity against influenza H1N1 virus in MDCK cells assessed as reduction of virus-induced cytopathicity by MTS method; format: functional, organism-based; conditions: Influenza A virus, H1N1, MDCK
[35] = system: Influenza A virus H3N2; test: Antiviral activity against influenza H3N2 virus in MDCK cells assessed as reduction of virus-induced cytopathicity by visual cytopathic effect scoring method; format: functional, organism-based
[36] = system: Influenza A virus H3N2; test: Antiviral activity against influenza H3N2 virus in MDCK cells assessed as reduction of virus-induced cytopathicity by MTS method; format: functional, organism-based
[37] = system: Influenza B virus; test: Antiviral activity against influenza B virus in MDCK cells assessed as reduction of virus-induced cytopathicity by visual cytopathic effect scoring method; format: functional, organism-based
[38] = system: Influenza B virus; test: Antiviral activity against influenza B virus in MDCK cells assessed as reduction of virus-induced cytopathicity by MTS method; format: functional, organism-based
[39] = Cytotoxicity against feline CRFK cells by MTS assay; format: cell-based, Felis catus; conditions: cat
[40] = system: Feline coronavirus; test: Antiviral activity against Feline coronavirus in feline […] cells assessed as inhibition of virus-induced cytopathicity; format: functional, organism-based; conditions: Alphacoronavirus 1
[41] = system: Felid alphaherpesvirus 1; test: Antiviral activity against Feline herpesvirus in feline […] cells assessed as inhibition of virus-induced cytopathicity; format: functional, organism-based

## Cc1cc(C)cc(S(=O)(=O)c2c(C(=O)NC(C)C(N)=O)[nH]c3ccc(Cl)cc23)c1 (configuration not stated)
[1]
  EC50: > 100 µM
[2]
  EC50: > 100 µM
[3]
  EC50: 0.0016 µM
[4]
  EC50: > 10 µM
[5]
  IC50: 12 µM
[6]
  IC50: 3.8 µM
[7]
  IC50: 11 µM
[8]
  IC50: 0.009 µM
[9]
  IC50: 0.014 µM
[10]
  IC50: 0.096 µM
[11]
  IC50: > 1 µM
[12]
  IC50: 0.66 µM
[13]
  IC50: 0.02 µM
[14]
  IC50: 0.112 µM
[15]
  IC50: 0.19 µM
[16]
  IC50: 2.49 µM
[17]
  MCC at 72 h: 100 µM
[18]
  MCC at 72 h: 100 µM
[19]
  EC50: 6 µM
[20]
  EC50: > 20 µM
[21]
  EC50: > 20 µM
[22]
  EC50: > 20 µM
[23]
  EC50: > 20 µM
[24]
  EC50: > 20 µM
[25]
  MCC at 72 h: > 100 µM
[26]
  EC50: > 100 µM
[27]
  EC50: > 100 µM
[28]
  EC50: > 100 µM
[29]
  EC50: > 100 µM
[30]
  EC50: > 100 µM
[31]
  MCC: 20 µM
[32]
  CC50: 16 µM
[33]
  EC50: > 4 µM
[34]
  EC50: > 4 µM
[35]
  EC50: > 4 µM
[36]
  EC50: > 4 µM
[37]
  EC50: > 4 µM
[38]
  EC50: > 4 µM
[39]
  CC50: 39.3 µM
[40]
  EC50: > 20 µM
[41]
  EC50: > 20 µM

## Cc1cc(C)cc(S(=O)(=O)c2c(C(=O)NCCS(N)(=O)=O)[nH]c3ccc(Br)cc23)c1
[1]
  EC50: > 4 µM
[2]
  EC50: > 4 µM
[3]
  EC50: 0.001 µM
[4]
  EC50: > 10 µM
[5]
  IC50: 17 µM
[6]
  IC50: 11 µM
[7]
  IC50: 14 µM
[13]
  IC50: 0.002 µM
[14]
  IC50: 0.013 µM
[15]
  IC50: 0.529 µM
[16]
  IC50: > 40 µM
[17]
  MCC at 72 h: 20 µM
[18]
  MCC at 72 h: ≥ 20 µM
[19]
  EC50: ≥ 4 µM
[20]
  EC50: 12 µM
[21]
  EC50: > 20 µM
[22]
  EC50: > 20 µM
[23]
  EC50: > 20 µM
[24]
  EC50: > 20 µM
[25]
  MCC at 72 h: 20 µM
[26]
  EC50: > 4 µM
[27]
  EC50: > 4 µM
[28]
  EC50: > 4 µM
[29]
  EC50: > 4 µM
[30]
  EC50: > 4 µM
[31]
  MCC: 4 µM
[32]
  CC50: 1.9 µM
[33]
  EC50: > 800 µM
[34]
  EC50: > 800 µM
[35]
  EC50: > 800 µM
[36]
  EC50: > 800 µM
[37]
  EC50: > 800 µM
[38]
  EC50: > 800 µM
[39]
  CC50: 11.9 µM
[40]
  EC50: > 4 µM
[41]
  EC50: > 4 µM
